# According to ChEMBL document CHEMBL2331332 (J Med Chem, 2013):
# Tests used:
# [1] = biological target: T1, Prostaglandin E synthase (Homo sapiens, UniProt O14684); assay: Inhibition of full-length microsomal PGES-1 (unknown origin) expressed in Escherichia coli Rosetta(DE3) using PGH2 as substrate assessed as inhibition of PGH2 conversion to PGE2 incubated 15 mins prior to substrate addition measured after 1 min by EIA
# T1 sequence (O14684 whole entry): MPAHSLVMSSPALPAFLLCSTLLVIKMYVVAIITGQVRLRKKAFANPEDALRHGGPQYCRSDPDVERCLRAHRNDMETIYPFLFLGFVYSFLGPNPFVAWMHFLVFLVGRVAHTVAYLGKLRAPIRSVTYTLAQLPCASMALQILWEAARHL
# In short: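 Reactions used 2.5 mM cofactor and 17 μM PGH2 for 1 min at 4 °C, then were stopped, and PGE2 was quantified by EIA. IC50 came from dose-response curves. Mean ± SEM, n = 3.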
# [2] = biological target: T2, Polyunsaturated fatty acid 5-lipoxygenase (Homo sapiens) (UniProt P09917); assay: Inhibition of 5-LOX-mediated LTB4 formation in human whole blood at 10 uM incubated for 20 mins prior to substrate addition measured after 0.5 hrs by EIA in presence of calcium ionophore A23187
# T2 sequence (whole entry): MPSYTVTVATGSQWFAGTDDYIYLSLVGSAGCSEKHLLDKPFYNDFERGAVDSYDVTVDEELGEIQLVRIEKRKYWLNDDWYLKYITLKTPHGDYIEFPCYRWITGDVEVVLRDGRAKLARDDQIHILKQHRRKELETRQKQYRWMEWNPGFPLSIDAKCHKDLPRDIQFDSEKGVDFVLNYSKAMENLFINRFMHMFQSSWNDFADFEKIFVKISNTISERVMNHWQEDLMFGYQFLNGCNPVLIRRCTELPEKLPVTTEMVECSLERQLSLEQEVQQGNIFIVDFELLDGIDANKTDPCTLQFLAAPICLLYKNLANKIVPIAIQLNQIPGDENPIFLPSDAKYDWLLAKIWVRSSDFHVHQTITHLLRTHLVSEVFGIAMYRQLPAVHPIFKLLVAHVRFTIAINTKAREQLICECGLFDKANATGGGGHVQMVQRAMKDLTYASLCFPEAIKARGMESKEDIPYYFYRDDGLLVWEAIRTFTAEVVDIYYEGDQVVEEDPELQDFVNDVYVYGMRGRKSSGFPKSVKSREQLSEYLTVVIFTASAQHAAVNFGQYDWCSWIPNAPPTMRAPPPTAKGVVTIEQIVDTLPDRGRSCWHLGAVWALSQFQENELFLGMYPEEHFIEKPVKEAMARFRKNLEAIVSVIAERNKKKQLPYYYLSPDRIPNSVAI
# In short: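 Human whole blood was stimulated with calcium ionophore A23187 (final 20 μg/mL) for 0.5 h at 37 °C to induce LTB4 formation. Compounds were tested at 10 μM.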
# [3] = biological target: T2, Polyunsaturated fatty acid 5-lipoxygenase (Homo sapiens); assay: Inhibition of 5-LOX (unknown origin) at 10 uM by human whole blood LTB4 assay
# [4] = biological target: T1, Prostaglandin E synthase; assay: Inhibition of PGES-1 in human whole blood assessed as LPS-induced PGE2 formation incubated for 15 mins prior to LPS addition measured after 24 hrs by EIA
# In short: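 Fresh heparinized blood came from healthy volunteers free of NSAIDs for at least 14 days. It was preincubated 15 min at 37 °C with compound or DMSO vehicle. LPS (final 100 μg/mL) was then added for 24 h at 37 °C. Plasma was obtained by centrifugation at 4 °C, and PGE2 was read by EIA.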
# [5] = tested on: Prostaglandin G/H synthase 1 (COX-1); assay: Inhibition of COX-1 (unknown origin)-mediated TMPD oxidation using PGG2 as substrate at 100 uM incubated 15 mins prior to substrate addition measured after 36 secs by spectrophotometric analysis; settings: Homo sapiens
# [6] = tested on: Prostaglandin G/H synthase 2 (COX-2); assay: Inhibition of COX-2 (unknown origin)-mediated TMPD oxidation using PGG2 as substrate at 100 uM incubated 15 mins prior to substrate addition measured after 36 secs by spectrophotometric analysis; settings: Homo sapiens
Structure (SMILES),IC50 [1] [nM],IC50 [4] [nM],further results
O=C(CSc1nnc(-c2ccccc2)c(-c2ccccc2)n1)C12CC3CC(CC(C3)C1)C2,13900,–,–
CCOC(=O)c1ccc(NC(=O)CSc2nnc(CNc3c(C)cccc3C)n2C)cc1,5400,–,–
CCn1c(CNc2ccc(C)cc2C)nnc1SCC(=O)c1ccc(C)cc1,7500,–,–
Cc1ccc([N+](=O)[O-])cc1NC(=O)CSc1nnc(-c2ccccc2C)n1C,54500,–,–
COc1ccc(-c2nnc(SCC(=O)Nc3ccc(Cl)cc3)nc2-c2ccc(OC)cc2)cc1,3100,–,–
C=CCSc1nnc2c(n1)OC(c1ccc(-c3cccc([N+](=O)[O-])c3)o1)Nc1ccccc1-2 (configuration not stated),1600,> 200000,–
Clc1ccc(CSc2nnc(-c3ccccc3)c(-c3ccccc3)n2)cc1,> 100000,–,–
Cc1ccc(C)c(NC(=O)CSc2nnc(CNc3c(C)cccc3C)n2C)c1,3600,–,–
Cc1cccc(C)c1NCc1nnc(SCC(=O)Nc2ccc(F)cc2)n1-c1ccccc1,9200,–,–
C=CCn1c(CNc2c(C)cccc2C)nnc1SCC(=O)Nc1ccccc1C,12600,–,–
O=C(CSc1nnc(-c2ccccc2)c(-c2ccccc2)n1)c1ccccc1,2500,–,–
O=C(CCCSc1nnc(-c2ccccc2)c(-c2ccccc2)n1)c1ccccc1,50800,–,–
Cc1ccc2[nH]c3c(c2c1)CCC/C3=N\N=C1/CCCc2c1[nH]c1ccc(C)cc21,5000,> 200000,–
O=C(CSc1nc(-c2ccccc2)c(-c2ccccc2)[nH]1)c1ccccc1,10400,–,–
Cc1ccc(N2CCn3c(SCC(=O)Nc4cc(C)ccc4C)nnc32)cc1,> 100000,–,–
Cc1[nH]c2ccccc2c1C(=O)C(C)Sc1nnc(-c2ccccc2)c(-c2ccccc2)n1 (configuration not stated),2100,–,–
O=C(COC(=O)c1ccc2c(c1)C(=O)N(c1ccc(Oc3ccccc3)cc1)C2=O)c1ccc(Br)cc1,1700,200000,–
Cc1cccc(C)c1NCc1nnc(SCc2ccc(Cl)cc2)n1-c1ccccc1,19400,–,–
CCCCCCCSc1nnc(-c2ccc(OC)cc2)c(-c2ccc(OC)cc2)n1,45400,–,–
Cc1nc2sc3c(c2c(=O)n1/N=C/c1cc([N+](=O)[O-])cc([N+](=O)[O-])c1O)CCCC3,1800,130000,–
O=C(CSc1nnc(-c2ccccc2)c(-c2ccccc2)n1)c1cccs1,9600,–,–
CCCCCCCCCSc1nnc(-c2ccc(OC)cc2)c(-c2ccc(OC)cc2)n1,32900,–,–
O=C(CSc1ncc(-c2ccccc2)nn1)c1ccccc1,32500,–,–
CC(C)(C)C(=O)CSc1nnc(-c2ccccc2)c(-c2ccccc2)n1,17800,–,–
Cc1ccc(C(=O)O)cc1-c1ccc(/C=C2\SC(=O)N(CC(=O)Nc3ccccc3)C2=O)o1,1200,160000,–
Cc1ccc(C)c(NC(=O)CSc2nnc(CNc3c(C)cccc3C)n2-c2ccccc2)c1,13600,–,–
COc1ccc(C(=O)CSc2nnc(-c3ccco3)c(-c3ccco3)n2)cc1,5000,–,–
CCn1c(CNc2ccc(C)cc2C)nnc1SCC(=O)Nc1ccc(C)cc1,5100,–,–
Cn1c(=O)c(/C(=N/Nc2ccc([N+](=O)[O-])cc2[N+](=O)[O-])c2nnn[nH]2)c(O)c2ccccc21,1700,> 200000,–

# Molecules with a lower IC50 [1], results first:
IC50 [1] [nM],IC50 [4] [nM],Structure (SMILES),further results
2,1400,CC(c1ccccc1)N1C(=O)c2ccc(C(=O)Nc3cc(Cl)ccc3C(=O)O)cc2C1=O (configuration not stated),inhibition [2]: < 1%; inhibition [3]: < 1%
500,–,O=C(CSc1nnc(-c2ccccc2)c(-c2ccccc2)n1)c1c[nH]c2ccccc12,–
480,–,Cc1ccc(-c2nnc(SCC(=O)c3c[nH]c4ccccc34)nc2-c2ccc(C)cc2)cc1,–
10,17000,CC1=NN(c2ccc([N+](=O)[O-])cc2)C(=O)/C1=N\Nc1ccccc1C(=O)O,inhibition [5]: 1%; inhibition [2]: < 1%; inhibition [6]: 2.5%; inhibition [3]: 10%
9.7,8500,COc1cc(NC(=O)c2nn3c(C(F)(F)F)cc(-c4ccc(Br)cc4)nc3c2Cl)cc([N+](=O)[O-])c1,inhibition [5]: < 1%; inhibition [2]: < 1%; inhibition [6]: -2.2%; inhibition [3]: 39%
290,–,O=C1COc2ccc(C(=O)CSc3nnc(-c4ccccc4)c(-c4ccccc4)n3)cc2N1,–
240,–,Cc1ccc([N+](=O)[O-])cc1NC(=O)CSc1nnc(CSCc2ccccc2)n1C,–
100,200000,O=C(N/N=C/c1ccc([N+](=O)[O-])cc1)c1cc(OCc2ccccc2)c(OCc2ccccc2)c(OCc2ccccc2)c1,–
9.3,700,Cc1ccc([N+](=O)[O-])cc1NC(=O)CSc1nnc(CNc2c(C)cccc2C)n1C,inhibition [5]: < 1%; inhibition [2]: < 1%; inhibition [6]: < 1%; inhibition [3]: 8%
100,> 200000,CCn1c2ccccc2c2cc(-c3cc(C(=O)O)c4c(ccc5ccccc54)n3)ccc21,–
1000,–,COc1ccc(C(=O)CSc2nnc(-c3ccc(OC)cc3)c(-c3ccc(OC)cc3)n2)cc1,–
100,–,Cc1ccc([N+](=O)[O-])cc1NC(=O)CSc1nnc(CC(=O)Nc2ccccc2)n1C,–
1.1,4400,COc1cc(-c2cc(C(=O)O)c3c(ccc4ccccc43)n2)ccc1OCCCC#N,inhibition [5]: 4.1%; inhibition [2]: < 1%; inhibition [6]: 1%; inhibition [3]: < 1%
200,–,Cc1ccc(Cl)c(NC(=O)CSc2nnc(CNc3c(C)cccc3C)n2C)c1,–
6.5,8500,Clc1ccc(/C=C/c2cc(-c3ccc(-c4ccccc4)cc3)nc3ccc4ccccc4c23)cc1,inhibition [5]: < 1%; inhibition [2]: < 1%; inhibition [6]: 1.8%; inhibition [3]: 10%
57,66000,C/C(=N\NC(=O)c1ccc([N+](=O)[O-])c(C)c1)c1cccc(NC(=O)COc2ccc(Cl)cc2Cl)c1,–
4.6,6200,Cc1cc(C)c2oc(-c3ccc(C)c(NC(=O)c4cccc([N+](=O)[O-])c4)c3)nc2c1,inhibition [2]: < 1%; inhibition [3]: 30%
710,–,Cc1ccc([N+](=O)[O-])cc1NC(=O)CSc1nnc(CNC(=O)COc2c(C)cccc2C)n1C,–
910,–,C=CCn1c(SCC(=O)c2ccc3c(c2)Cc2ccccc2-3)nnc1-c1ccc(OC)cc1,–
170,18500,CC1=NN(c2ccc(Cl)c(Cl)c2)C(=O)/C1=C/c1cc(Br)ccc1OCC(=O)O,–
33,–,Cc1ccc([N+](=O)[O-])cc1NC(=O)CSc1nnc(CNc2ccc(Cl)cc2)n1C,–
800,–,Cc1ccc([N+](=O)[O-])cc1NC(=O)CSc1nnc(Cc2ccccc2)n1C,–
38,120000,COc1ccc(CN2C(=O)/C(=C/c3ccc(OCc4ccc([N+](=O)[O-])cc4)c(Br)c3)S/C2=N\c2ccccc2)cc1,–
54,–,CCn1c(CNC(=O)c2ccc(C)cc2)nnc1SCC(=O)Nc1cc([N+](=O)[O-])ccc1C,–
640,–,Cc1ccc(-c2nnc(SCC(=O)c3ccc(CC(N)=O)s3)nc2-c2ccc(C)cc2)cc1,–
930,–,COc1ccc(OC)c(NC(=O)CSc2nnc(CNc3c(C)cccc3C)n2C)c1,–
